{
  "source": "paper PMC3947313",
  "about": "(Journal of neurochemistry, 2013)",
  "key": {"[1]": {"tested_on": "ERK2-pT202pY204", "assay": "Enzyme-coupled", "format": "biochemical", "conditions": "for decrease of kcat/Km (activity) toward phospho-ERK protein: STEP variant compared to wild-type STEP; for effect of mutation on activity toward phospho-ERK protein (in words): compared to the respective wild-type phosphatase", "outline": "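Phospho-ERK2 protein was prepared using ERK2 and MEK1 expression plasmids. Initial rates were fitted to Michaelis-Menten for Km and kcat. At substrate << Km, kcat/Km came from first-order progress-curve fitting. Values are mean ± standard error.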"}, "[2]": {"tested_on": "ERK pT202pY204 phospho-peptide", "format": "biochemical", "conditions": "compared to wild-type STEP", "outline": "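Synthetic, HPLC-purified Tyr(P)-containing peptides were dephosphorylated at 37°C in 50 mM succinic buffer (pH 6.0), 1 mM EDTA and 2 mM DTT, ionic strength 0.15 M (NaCl). Released phosphate was measured with BIOMOL Green at 620 nm. Hydrolysis was also followed continuously by tyrosine fluorescence (excitation 280 nm, emission 305 nm). Michaelis-Menten fits gave kinetic parameters (mean ± standard error).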"}},
  "data": [
    {"molecule": "STEP: purified striatal-enriched protein tyrosine phosphatase (human PTPN5), wild type (protein, UniProt P54829 1-565, looked up) Tyrosine-protein phosphatase …: MNYEGARSERENHAADDSEGGALDMCCSERLPGLPQPIVMEALDEAEGLQDSQREMPPPPPPSPPSDPAQKPPPRGAGSHSLTVRSSLCLFAASQFLLACGVLWFSGYGHIWSQNATNLVSSLLTLLKQLEPTAWLDSGTWGVPSLLLVFLSVGLVLVTTLVWHLLRTPPEPPTPLPPEDRRQSVSRQPSFTYSEWMEEKIEDDFLDLDPVPETPVFDCVMDIKPEADPTSLTVKSMGLQERRGSNVSLTLDMCTPGCNEEGFGYLMSPREESAREYLLSASRVLQAEELHEKALDPFLLQAEFFEIPMNFVDPKEYDIPGLVRKNRYKTILPNPHSRVCLTSPDPDDPLSSYINANYIRGYGGEEKVYIATQGPIVSTVADFWRMVWQEHTPIIVMITNIEEMNEKCTEYWPEEQVAYDGVEITVQKVIHTEDYRLRLISLKSGTEERGLKHYWFTSWPDQKTPDRAPPLLHLVREVEEAAQQEGPHCAPIIVHCSAGIGRTGCFIATSICCQQLRQEGVVDILKTTCQLRQDRGGMIQTCEQYQFVHHVMSLYEKQLSHQSPE", "values": [
      {"measurement": "kcat of ERK-pT202pY204 dephosphorylation", "setting": "[1]; pH 7.0, 25°C, initial rates fitted to Michaelis-Menten, OD360", "result": 0.78, "unit": "s^−1"}
    ]},
    {"molecule": "L251A: STEP KIM mutant L251A (protein, UniProt P54829 1-565, looked up, variant L251A) Tyrosine-protein phosphatase …: MNYEGARSERENHAADDSEGGALDMCCSERLPGLPQPIVMEALDEAEGLQDSQREMPPPPPPSPPSDPAQKPPPRGAGSHSLTVRSSLCLFAASQFLLACGVLWFSGYGHIWSQNATNLVSSLLTLLKQLEPTAWLDSGTWGVPSLLLVFLSVGLVLVTTLVWHLLRTPPEPPTPLPPEDRRQSVSRQPSFTYSEWMEEKIEDDFLDLDPVPETPVFDCVMDIKPEADPTSLTVKSMGLQERRGSNVSLTADMCTPGCNEEGFGYLMSPREESAREYLLSASRVLQAEELHEKALDPFLLQAEFFEIPMNFVDPKEYDIPGLVRKNRYKTILPNPHSRVCLTSPDPDDPLSSYINANYIRGYGGEEKVYIATQGPIVSTVADFWRMVWQEHTPIIVMITNIEEMNEKCTEYWPEEQVAYDGVEITVQKVIHTEDYRLRLISLKSGTEERGLKHYWFTSWPDQKTPDRAPPLLHLVREVEEAAQQEGPHCAPIIVHCSAGIGRTGCFIATSICCQQLRQEGVVDILKTTCQLRQDRGGMIQTCEQYQFVHHVMSLYEKQLSHQSPE", "values": [
      {"measurement": "decrease of kcat/Km (activity) toward phospho-ERK protein", "setting": "[1]; pH 7.0, 25°C", "result": 7, "unit": "fold"}
    ]},
    {"molecule": "Q462H: STEP WPD-loop mutant Q462H (protein, UniProt P54829 1-565, looked up, variant Q462H) Tyrosine-protein phosphatase …: MNYEGARSERENHAADDSEGGALDMCCSERLPGLPQPIVMEALDEAEGLQDSQREMPPPPPPSPPSDPAQKPPPRGAGSHSLTVRSSLCLFAASQFLLACGVLWFSGYGHIWSQNATNLVSSLLTLLKQLEPTAWLDSGTWGVPSLLLVFLSVGLVLVTTLVWHLLRTPPEPPTPLPPEDRRQSVSRQPSFTYSEWMEEKIEDDFLDLDPVPETPVFDCVMDIKPEADPTSLTVKSMGLQERRGSNVSLTLDMCTPGCNEEGFGYLMSPREESAREYLLSASRVLQAEELHEKALDPFLLQAEFFEIPMNFVDPKEYDIPGLVRKNRYKTILPNPHSRVCLTSPDPDDPLSSYINANYIRGYGGEEKVYIATQGPIVSTVADFWRMVWQEHTPIIVMITNIEEMNEKCTEYWPEEQVAYDGVEITVQKVIHTEDYRLRLISLKSGTEERGLKHYWFTSWPDHKTPDRAPPLLHLVREVEEAAQQEGPHCAPIIVHCSAGIGRTGCFIATSICCQQLRQEGVVDILKTTCQLRQDRGGMIQTCEQYQFVHHVMSLYEKQLSHQSPE", "values": [
      {"measurement": "effect of mutation on activity toward phospho-ERK protein (in words)", "setting": "[1]", "result": "increase"},
      {"measurement": "effect of mutation on Km for the phospho-ERK-peptide (in words)", "setting": "[2]", "result": "significantly lower"}
    ]},
    {"molecule": "R242A: STEP KIM mutant R242A (protein, UniProt P54829 1-565, looked up, variant R242A) Tyrosine-protein phosphatase …: MNYEGARSERENHAADDSEGGALDMCCSERLPGLPQPIVMEALDEAEGLQDSQREMPPPPPPSPPSDPAQKPPPRGAGSHSLTVRSSLCLFAASQFLLACGVLWFSGYGHIWSQNATNLVSSLLTLLKQLEPTAWLDSGTWGVPSLLLVFLSVGLVLVTTLVWHLLRTPPEPPTPLPPEDRRQSVSRQPSFTYSEWMEEKIEDDFLDLDPVPETPVFDCVMDIKPEADPTSLTVKSMGLQEARGSNVSLTLDMCTPGCNEEGFGYLMSPREESAREYLLSASRVLQAEELHEKALDPFLLQAEFFEIPMNFVDPKEYDIPGLVRKNRYKTILPNPHSRVCLTSPDPDDPLSSYINANYIRGYGGEEKVYIATQGPIVSTVADFWRMVWQEHTPIIVMITNIEEMNEKCTEYWPEEQVAYDGVEITVQKVIHTEDYRLRLISLKSGTEERGLKHYWFTSWPDQKTPDRAPPLLHLVREVEEAAQQEGPHCAPIIVHCSAGIGRTGCFIATSICCQQLRQEGVVDILKTTCQLRQDRGGMIQTCEQYQFVHHVMSLYEKQLSHQSPE", "values": [
      {"measurement": "decrease of kcat/Km (activity) toward phospho-ERK protein", "setting": "[1]; pH 7.0, 25°C", "result": 4, "unit": "fold"}
    ]},
    {"molecule": "L249A: STEP KIM mutant L249A (protein, UniProt P54829 1-565, looked up, variant L249A) Tyrosine-protein phosphatase …: MNYEGARSERENHAADDSEGGALDMCCSERLPGLPQPIVMEALDEAEGLQDSQREMPPPPPPSPPSDPAQKPPPRGAGSHSLTVRSSLCLFAASQFLLACGVLWFSGYGHIWSQNATNLVSSLLTLLKQLEPTAWLDSGTWGVPSLLLVFLSVGLVLVTTLVWHLLRTPPEPPTPLPPEDRRQSVSRQPSFTYSEWMEEKIEDDFLDLDPVPETPVFDCVMDIKPEADPTSLTVKSMGLQERRGSNVSATLDMCTPGCNEEGFGYLMSPREESAREYLLSASRVLQAEELHEKALDPFLLQAEFFEIPMNFVDPKEYDIPGLVRKNRYKTILPNPHSRVCLTSPDPDDPLSSYINANYIRGYGGEEKVYIATQGPIVSTVADFWRMVWQEHTPIIVMITNIEEMNEKCTEYWPEEQVAYDGVEITVQKVIHTEDYRLRLISLKSGTEERGLKHYWFTSWPDQKTPDRAPPLLHLVREVEEAAQQEGPHCAPIIVHCSAGIGRTGCFIATSICCQQLRQEGVVDILKTTCQLRQDRGGMIQTCEQYQFVHHVMSLYEKQLSHQSPE", "values": [
      {"measurement": "decrease of kcat/Km (activity) toward phospho-ERK protein", "setting": "[1]; pH 7.0, 25°C", "result": 2.5, "unit": "fold"}
    ]},
    {"molecule": "E543: STEP Q-loop mutant, conserved E543 mutated to arginine (protein, UniProt P54829 1-565, looked up, variant E543R) Tyrosine-protein phosphatase …: MNYEGARSERENHAADDSEGGALDMCCSERLPGLPQPIVMEALDEAEGLQDSQREMPPPPPPSPPSDPAQKPPPRGAGSHSLTVRSSLCLFAASQFLLACGVLWFSGYGHIWSQNATNLVSSLLTLLKQLEPTAWLDSGTWGVPSLLLVFLSVGLVLVTTLVWHLLRTPPEPPTPLPPEDRRQSVSRQPSFTYSEWMEEKIEDDFLDLDPVPETPVFDCVMDIKPEADPTSLTVKSMGLQERRGSNVSLTLDMCTPGCNEEGFGYLMSPREESAREYLLSASRVLQAEELHEKALDPFLLQAEFFEIPMNFVDPKEYDIPGLVRKNRYKTILPNPHSRVCLTSPDPDDPLSSYINANYIRGYGGEEKVYIATQGPIVSTVADFWRMVWQEHTPIIVMITNIEEMNEKCTEYWPEEQVAYDGVEITVQKVIHTEDYRLRLISLKSGTEERGLKHYWFTSWPDQKTPDRAPPLLHLVREVEEAAQQEGPHCAPIIVHCSAGIGRTGCFIATSICCQQLRQEGVVDILKTTCQLRQDRGGMIQTCRQYQFVHHVMSLYEKQLSHQSPE", "values": [
      {"measurement": "effect of mutation on activity toward phospho-ERK protein (in words)", "setting": "[1]", "result": "no effect"}
    ]},
    {"molecule": "R243A: STEP KIM mutant R243A (protein, UniProt P54829 1-565, looked up, variant R243A) Tyrosine-protein phosphatase …: MNYEGARSERENHAADDSEGGALDMCCSERLPGLPQPIVMEALDEAEGLQDSQREMPPPPPPSPPSDPAQKPPPRGAGSHSLTVRSSLCLFAASQFLLACGVLWFSGYGHIWSQNATNLVSSLLTLLKQLEPTAWLDSGTWGVPSLLLVFLSVGLVLVTTLVWHLLRTPPEPPTPLPPEDRRQSVSRQPSFTYSEWMEEKIEDDFLDLDPVPETPVFDCVMDIKPEADPTSLTVKSMGLQERAGSNVSLTLDMCTPGCNEEGFGYLMSPREESAREYLLSASRVLQAEELHEKALDPFLLQAEFFEIPMNFVDPKEYDIPGLVRKNRYKTILPNPHSRVCLTSPDPDDPLSSYINANYIRGYGGEEKVYIATQGPIVSTVADFWRMVWQEHTPIIVMITNIEEMNEKCTEYWPEEQVAYDGVEITVQKVIHTEDYRLRLISLKSGTEERGLKHYWFTSWPDQKTPDRAPPLLHLVREVEEAAQQEGPHCAPIIVHCSAGIGRTGCFIATSICCQQLRQEGVVDILKTTCQLRQDRGGMIQTCEQYQFVHHVMSLYEKQLSHQSPE", "values": [
      {"measurement": "decrease of kcat/Km (activity) toward phospho-ERK protein", "setting": "[1]; pH 7.0, 25°C", "result": 6, "unit": "fold"}
    ]},
    {"molecule": "STEP (R242 and R243): STEP with combined mutation of R242 and R243 to alanine (protein, UniProt P54829 1-565, looked up, variant R242A R243A) Tyrosine-protein phosphatase …: MNYEGARSERENHAADDSEGGALDMCCSERLPGLPQPIVMEALDEAEGLQDSQREMPPPPPPSPPSDPAQKPPPRGAGSHSLTVRSSLCLFAASQFLLACGVLWFSGYGHIWSQNATNLVSSLLTLLKQLEPTAWLDSGTWGVPSLLLVFLSVGLVLVTTLVWHLLRTPPEPPTPLPPEDRRQSVSRQPSFTYSEWMEEKIEDDFLDLDPVPETPVFDCVMDIKPEADPTSLTVKSMGLQEAAGSNVSLTLDMCTPGCNEEGFGYLMSPREESAREYLLSASRVLQAEELHEKALDPFLLQAEFFEIPMNFVDPKEYDIPGLVRKNRYKTILPNPHSRVCLTSPDPDDPLSSYINANYIRGYGGEEKVYIATQGPIVSTVADFWRMVWQEHTPIIVMITNIEEMNEKCTEYWPEEQVAYDGVEITVQKVIHTEDYRLRLISLKSGTEERGLKHYWFTSWPDQKTPDRAPPLLHLVREVEEAAQQEGPHCAPIIVHCSAGIGRTGCFIATSICCQQLRQEGVVDILKTTCQLRQDRGGMIQTCEQYQFVHHVMSLYEKQLSHQSPE", "values": [
      {"measurement": "effect of combined R-to-A mutation on ERK dephosphorylation (in words)", "setting": "[1]; compared to single R-to-A mutations of STEP", "result": "did not promote a further decrease"}
    ]}
  ]
}
